Measured values: paper PMC7059553 (Science translational medicine, 2018)
Like-named read-outs stand apart in the source and are kept apart here.

Assays:
TXNRD1 [1] = molecular target: T1, TXNRD1 (Rattus norvegicus, UniProt O89049); experiment: Reversibility of TXNRD1 inhibition; type: biochemical
T1 sequence (O89049 1-499): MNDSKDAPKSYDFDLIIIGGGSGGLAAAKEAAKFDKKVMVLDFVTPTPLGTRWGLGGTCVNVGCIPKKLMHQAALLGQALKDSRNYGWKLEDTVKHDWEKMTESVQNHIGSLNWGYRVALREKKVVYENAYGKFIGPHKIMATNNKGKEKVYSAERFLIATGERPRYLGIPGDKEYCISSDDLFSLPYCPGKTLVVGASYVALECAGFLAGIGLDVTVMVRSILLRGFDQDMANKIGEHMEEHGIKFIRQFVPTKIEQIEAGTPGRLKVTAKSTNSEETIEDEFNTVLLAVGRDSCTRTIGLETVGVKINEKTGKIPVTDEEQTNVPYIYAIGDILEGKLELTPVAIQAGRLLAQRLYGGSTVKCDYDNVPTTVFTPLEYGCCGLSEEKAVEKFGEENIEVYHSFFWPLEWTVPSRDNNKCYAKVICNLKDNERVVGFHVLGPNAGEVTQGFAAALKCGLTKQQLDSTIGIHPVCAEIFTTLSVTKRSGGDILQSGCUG

[2] = system: FaDu cell xenografts in SCID mice; experiment: [18F]-FDG PET study of FaDu xenografts; type: in vivo, mouse; details: 5 mg/kg i.p. once daily
Outline: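 Male SCID mice carried FaDu xenografts (1×10^6 cells); baseline scan at day 11, with food removed. Isoflurane anaesthesia on a 37 °C pad. [18F]-FDG i.v., 60-min 3D acquisition. Treatment was i.p. once daily (n=8) or vehicle (n=9), rescanned on day 3. SUVmean was taken over ROIs ≥1.8×10^5 Bq/mL, and day 3 was compared with day 0 by paired t-test.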

[3] = system: MDA-MB-231 xenografts in athymic mice; experiment: MDA-MB-231 orthotopic xenograft efficacy study; type: in vivo; details: for MDA-MB-231 xenograft tumor growth: 22 days, p<0.0001 vs vehicle
FaDu cells [4] = type: cell-based, human
FaDu cells [5] = experiment: Cellular H2O2 production, Amplex red assay; type: cell-based, human
Outline: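 FaDu cells were grown at 37 °C, 5% CO2 in medium with 10% FBS, 2 mM L-glutamine and 100 μg/mL penicillin/streptomycin. Tests used medium with 10% FBS plus 25 nM sodium selenite. Compound was given in DMSO (0.01% final) across a concentration range or over a time course. H2O2 was read by Amplex red. Runs were in triplicate, shown as mean ± SEM.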

HCT116 cells [6] = experiment: Mitochondrial respiration, Seahorse assay; type: cell-based, human
[7] = system: PyMT-MMTV mice mammary tumors; experiment: PyMT-MMTV tumor low frequency dosing study; type: in vivo; details: for tumor growth in PyMT-MMTV mice: three weeks; for tumor volumes compared to vehicle controls: mice surviving 20–22 days, p<0.05
HCT116 cells [8] = experiment: Cytotoxicity in HCT116 subclones with altered p53 status or BCL-2 overexpression; type: cell-based, human; details: subclones of HCT116 cells
[9] = system: FaDu cell xenografts in SCID mice; experiment: Repeated dose study in FaDu xenograft-bearing mice; type: in vivo; details: twice a day i.v., 10 mg/kg TRi-1, 15 mg/kg TRi-2 or 10 mg/kg auranofin; for FaDu xenograft tumor growth: four days
GPX1 = molecular target: T2, GPX1 (Homo sapiens, UniProt P07203); experiment: GPX1 inhibition; type: biochemical
T2 sequence (P07203 1-203): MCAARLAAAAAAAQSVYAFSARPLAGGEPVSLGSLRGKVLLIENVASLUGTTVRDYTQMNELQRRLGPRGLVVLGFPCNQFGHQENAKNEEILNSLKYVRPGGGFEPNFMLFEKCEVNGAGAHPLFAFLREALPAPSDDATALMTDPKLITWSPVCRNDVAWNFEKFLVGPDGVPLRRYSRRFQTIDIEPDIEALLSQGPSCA

TXNRD1 [10] = molecular target: T1, TXNRD1; experiment: SecTRAP activity; type: biochemical
TXNRD1 [11] = molecular target: T1, TXNRD1; type: binding
FaDu cells [12] = experiment: Cellular GSH concentrations; type: cell-based, human; details: 6 hours at 10×IC50
[13] = Liver microsome stability; type: in vitro ADME
[14] = system: JNK and p38 phosphorylation in FaDu cells; experiment: Western blot of JNK and p38 phosphorylation; type: cell-based, human; details: FaDu cells treated for 6 hours
[15] = system: cellular TXNRD activity in FaDu cells; experiment: Cellular TXNRD activity, insulin-endpoint assay; type: cell-based, human; details: 3 hours of compound exposure
[16] = system: primary human fibroblasts, primary keratinocytes, CCD841 colon epithelial cells; type: cell-based
SCID mice = experiment: Single dose escalation toxicity study; details: mouse, in vivo, iv
[17] = system: A549 lung carcinoma cells and MEFs; type: cell-based, human, mouse; details: for sensitivity of MEFs with the Txnrd1 gene deleted: Txnrd1 -/- vs Txnrd1 fl/fl MEFs
[18] = system: human TXNRD1 versus human TXNRD2; experiment: Inhibition of human TXNRD1 versus human TXNRD2 with DTNB as substrate; type: biochemical; details: human recombinant enzymes
Outline: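 Human recombinant TXNRD1 and TXNRD2 were assayed with DTNB as substrate, with activity read by absorbance change. TXNRD1 buffer was 50 mM Tris pH 7.5, 2 mM EDTA and 0.1 mg/mL BSA. Compounds were in DMSO. Results were normalized to DMSO and no-enzyme controls. Triplicates, mean ± SEM.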

FaDu cells [19] = experiment: Cytotoxicity towards FaDu cells, 72 hours; type: cell-based, human; details: 72 hours of incubation
Outline: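 Viability of FaDu cells after 72 h with test compound, in medium with 10% FBS and 25 nM sodium selenite, at 37 °C and 5% CO2. DMSO vehicle at 0.01% final. Run in triplicate and reported as mean ± SEM.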

FaDu cells [20] = type: cell-based, human; remark: listed apart in the source
human cancer cell lines = type: cell-based
NCI-60 cell panel = details: read-out: average growth inhibition to 50% (GI50); average over NCI-60 cell panel, screened previously; ref https://dtp.cancer.gov, NSC351105 (TRi-2) and NSC321521 (auranofin); cited from earlier work
[21] = HCT116 cells, 30-minute or 5-hour exposure
[22] = i.p. twice a week, TRi-1 5 mg/kg, auranofin 10 mg/kg

In the case of `COc1ccc([N+](=O)[O-])c(S(=O)(=O)c2ccc(Cl)cc2)n1` [TRi-1], the “mode of TXNRD1 inhibition” value (TXNRD1 [1]; with or without NADPH, before and after desalting) is reported as “irreversibly inhibit TXNRD1 in an NADPH-dependent manner”, the “activated caspase-3 staining in excised xenografts” value ([2]; between days three and four) is reported as “increased staining for activated caspase-3” and the “[18F]-FDG uptake in viable parts of the tumors” value ([2]; day 3 vs day 0) is reported as “markedly decreased”. The “MDA-MB-231 xenograft tumor growth” value ([3]; 10 mg/kg i.p.) was “significantly decreased compared to the vehicle controls”, the complete tumor regression ([3]; 10 mg/kg i.p., n=12) was “one tumor in the TRi-1 i.p. group completely regressing” and the “systemic toxicity in MDA-MB-231 xenograft study” value ([3]; 10 mg/kg i.v. or i.p.) was “no signs of overt systemic toxicity”. For the same compound, the “MDA-MB-231 xenograft tumor growth” value ([3]; 10 mg/kg i.v.) was “significantly decreased compared to the vehicle controls”, the “effect of GSH depletion with BSO on cytotoxicity” value (FaDu cells [4]) was “enhanced the cytotoxicity” and the “cellular H2O2 production” value (FaDu cells [5]) was “increased cellular H2O2 production”. For the same compound, the ATP-coupled basal respiration (HCT116 cells [6]; [21]) was “lacked effects on basal respiration”, the maximal respiratory capacity (HCT116 cells [6]; [21]) was “little effect on maximal respiratory capacity” and the “tumor growth in PyMT-MMTV mice” value [7, 22] was “impaired tumor growth”. The “tumor volumes compared to vehicle controls” value [7] was “significantly smaller compared to the vehicle controls”, the “resistance upon altered p53 status or BCL-2 overexpression” value (HCT116 cells [8]) was “no apparent resistance” and the “toxicity and mouse weight in repeated dose study” value [9] was “no signs of overt toxicity or changes in mouse weight”. The “FaDu xenograft tumor growth” value [9] was “decreased tumor growth compared to vehicle controls within four days”, the “less efficient in inhibiting GPX1 than TXNRD1” value (GPX1) was “over 1000 fold” and the “SecTRAP formation (NADPH-dependent redox cycling with juglone)” value (TXNRD1 [10]; after inhibition of normal TXNRD1 activity and desalting) was “maintained substantial NADPH-dependent redox cycling with juglone”. The “thermal stability of NADPH-reduced TXNRD1 upon incubation with compound” value (TXNRD1 [11]) was “stability was increased”, the “effect on cellular GSH concentrations” value (FaDu cells [12]) was “no effect on cellular GSH concentrations” and the “metabolism in liver microsomes” value [13] was “rather rapid metabolism”. For the same compound, the “JNK and p38 phosphorylation” value [14] was “efficiently activated JNK and p38 phosphorylation”, the “inhibition of cellular TXNRD activity” value [15] was “equal or greater potency compared to that of auranofin” and the “potency against non-cancerous cells compared to cancer cell lines” value [16] was “reduced potency”. For the same compound, the “highest administrable dose tolerated without overt signs of toxicity” value (SCID mice) was 10 mg/kg, the “cytotoxicity towards MEF cells versus A549 cells” value [17] was “preferentially toxic towards the A549 cells” and the “sensitivity of MEFs with the Txnrd1 gene deleted” value [17] was “additional resistance”. The “specificity for TXNRD1 compared to inhibition of TXNRD2” value [18] was 5- to 10 fold.
With `COc1cccc(S(=O)(=O)c2ccc(Cl)cc2)n1` [TRi-62] the “cytotoxicity towards FaDu cells” value (FaDu cells [19]) was “loss of cytotoxicity”.
In the case of `CC(=O)OC[C@H]1O[C@@H]([S-])[C@H](OC(C)=O)[C@@H](OC(C)=O)[C@@H]1OC(C)=O.CCP(CC)CC.[Au+]` [auranofin, reference compound], the “mode of TXNRD1 inhibition” value (TXNRD1 [1]) is reported as “irreversibly inhibit TXNRD1 in an NADPH-dependent manner”, the “cytotoxicity in colony-forming assay” value (FaDu cells [20]) is reported as “more cytotoxic than TRi-1” and the “effect of GSH depletion with BSO on cytotoxicity” value (FaDu cells [4]) is reported as “enhanced the cytotoxicity”. For the same compound, the “cellular H2O2 production” value (FaDu cells [5]) was “increased cellular H2O2 production”, the maximal respiratory capacity (HCT116 cells [6]) was “impaired maximal respiratory capacity” and the ATP-coupled basal respiration (HCT116 cells [6]; [21]) was “deteriorated ATP-coupled respiration”. The survival during observation [7, 22] was “two mice in the auranofin group had to be sacrificed due to poor health”, the “tumor growth in PyMT-MMTV mice” value [7, 22] was “impaired tumor growth” and the “tumor volumes compared to vehicle controls” value [7] was “significantly smaller compared to the vehicle controls”. For the same compound, the “resistance upon altered p53 status or BCL-2 overexpression” value (HCT116 cells [8]) was “no apparent resistance”, the “toxicity and mouse weight in repeated dose study” value [9] was “no signs of overt toxicity or changes in mouse weight” and the “FaDu xenograft tumor growth” value [9] was “decreased tumor growth compared to vehicle controls within four days”. The “cytotoxic potency, side-by-side comparison” value (human cancer cell lines) was “on average more potent than TRi-1”, the “less efficient in inhibiting GPX1 than TXNRD1” value (GPX1) was “over 1000 fold” and the GPX1 inhibition (GPX1; preincubated with GPX1 in the absence of GSH, high concentrations) was “moderate inhibition”. For the same compound, the “SecTRAP formation (NADPH-dependent redox cycling with juglone)” value (TXNRD1 [10]) was “maintained substantial NADPH-dependent redox cycling with juglone”, the “thermal stability of NADPH-reduced TXNRD1 upon incubation with compound” value (TXNRD1 [11]) was “not with TRi-2 or auranofin” and the GI50 (NCI-60 cell panel) was 760 nM. For the same compound, the “effect on cellular GSH concentrations” value (FaDu cells [12]) was “lowered GSH”, the “metabolism in liver microsomes” value [13] was “rather rapid metabolism” and the “JNK and p38 phosphorylation” value [14] was “did not activate JNK and p38 phosphorylation as robustly”. The “potency against non-cancerous cells compared to cancer cell lines” value [16] was “only displayed lower potency against the CDD841 cells”, the “cytotoxicity towards MEF cells versus A549 cells” value [17] was “similarly cytotoxic towards these two cell types” and the “sensitivity of MEFs with the Txnrd1 gene deleted” value [17] was “minimally affected”. The “TXNRD1 versus TXNRD2 inhibition profile” value [18] was “pan-TXNRD inhibitor”.
